Data: ChEMBL document CHEMBL4312029, “Structure-activity relationship studies and in vitro and in vivo anticancer activity of novel 3-aroyl-1,4-diarylpyrroles against solid tumors and hematological malignancies” (Eur J Med Chem, 2020)

Legend:
[1] = test system: HT-29; assay: Cytotoxicity against human HT-29 cells assessed as reduction in cell viability incubated for 48 hrs by MTT assay; assay type: functional, cell-based; conditions: for IC50: HT-29, 48 h
[2] = test system: SW480; assay: Cytotoxicity against human SW480 cells assessed as reduction in cell viability incubated for 48 hrs by MTT assay; assay type: functional, cell-based; conditions: for IC50: SW480, 48 h
[3] = Cytotoxicity against human LAMA84-s cells expressing IM-sensitive wild type Bcr/Abl assessed as reduction in cell viability incubated for 48 hrs by MTT assay; assay type: functional, cell-based
[4] = target: Tubulin; assay: Inhibition of tubulin polymerization (unknown origin) incubated for 15 mins followed by GTP addition and measured for 20 mins by spectrophotometry; assay type: protein-complex assay, Homo sapiens
Summary of the method: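 Tubulin assembly assay with tubulin at 10 µM. IC50 for inhibition of polymerization; run in duplicate or triplicate.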

[5] = test system: T98G; assay: Cytotoxicity against human T98G cells assessed as reduction in cell viability incubated for 48 hrs by MTS assay; assay type: functional, cell-based
Summary of the method: (§1)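 Increasing concentrations applied to glioblastoma and neuroblastoma lines to give dose-response viability curves; cytotoxic IC50 from triplicate experiments. Incubation 48 h, except U343MG at 72 h.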

[6] = Cytotoxicity against human SK-N-BE(2)C cells assessed as reduction in cell viability incubated for 48 hrs by MTT assay; assay type: functional, cell-based; summary of the method: as §1
[7] = test system: PBMC; assay: Cytotoxicity against human PBMC assessed as cell viability by MTT assay; assay type: cell-based
[8] = test system: SW-620; assay: Cytotoxicity against human SW620 cells assessed as reduction in cell viability incubated for 48 hrs by MTT assay; assay type: functional, cell-based; conditions: for IC50: SW-620, 48 h
[9] = target: Tubulin (Homo sapiens) (UniProt P68371+Q9H4B7+P0DPH7+P68366+Q13509+Q71U36+P04350+Q3ZCM7+P07437+P68363+Q9BQE3+Q6PEY2+Q13885+Q9BVA1+Q9BUF5); assay: Inhibition of [3H]colchicine binding to tubulin (unknown origin) at 5 uM incubated for 10 mins by DEAE-cellulose filter method relative to control; assay type: protein-complex assay
[10] = test system: KBM5; assay: Cytotoxicity against human KBM5 cells expressing IM- sensitive wild type Bcr/Abl assessed as reduction in cell viability incubated for 48 hrs by MTT assay; assay type: functional, cell-based; conditions: KBM5, 48 h
[11] = test system: MCF7; assay: Cytotoxicity against human MCF7 cells assessed as reduction in cell growth incubated for 96 hrs by MTT assay; assay type: functional, cell-based; conditions: MCF7, 96 h
Summary of the method: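 Growth inhibition of human breast carcinoma cells, reported as IC50; run in duplicate or triplicate.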

[12] = test system: HCT-116; assay: Cytotoxicity against human HCT116 cells assessed as reduction in cell viability incubated for 48 hrs by MTT assay; assay type: functional, cell-based; conditions: for IC50: HCT-116, 48 h
[13] = Cytotoxicity against human SK-N-BE cells assessed as reduction in cell viability incubated for 48 hrs by MTT assay; assay type: functional, cell-based; summary of the method: as §1
[14] = test system: T-24; assay: Cytotoxicity against human T24 cells assessed as reduction in cell viability incubated for 48 hrs by MTT assay; assay type: functional, cell-based; conditions: T-24, 48 h
[15] = test system: U-87 MG; assay: Cytotoxicity against human U87MG cells assessed as reduction in cell viability incubated for 48 hrs by MTS assay; assay type: functional, cell-based, U-87MG ATCC; conditions: for inhibition: U-87MG ATCC; summary of the method: as §1
[16] = test system: KBM5; assay: Cytotoxicity against human KBM5 cells expressing IM-resistant Bcr/Abl T315I mutant assessed as reduction in cell viability incubated for 48 hrs by MTT assay; assay type: functional, cell-based; conditions: KBM5, 48 h
[17] = organism: Homo sapiens; assay: (§2) Cytotoxicity against human U343MG cells assessed as reduction in cell viability incubated for 72 hrs by MTS assay; assay type: functional, cell-based; summary of the method: as §1
[18] = as §2; assay type: functional, cell-based; conditions: U-343MG; summary of the method: as §1
[19] = Cytotoxicity against IM resistant human LAMA84-r cells assessed as reduction in cell viability incubated for 48 hrs by MTT assay; assay type: functional, cell-based
[20] = test system: KU812 cell line; assay: Cytotoxicity against human KU812 cells expressing IM- sensitive wild type Bcr/Abl assessed as reduction in cell viability incubated for 48 hrs by MTT assay; assay type: functional, cell-based; conditions: KU812, 48 h

COc1cc(C(=O)c2cn(-c3ccc(F)cc3)cc2-c2ccc(N)cc2)cc(OC)c1OC
inhibition [1]: Dose-dependent effect
IC50 [1]: 35 nM
inhibition [2]: Dose-dependent effect
IC50 [2]: 167 nM
IC50 [3]: 20 nM
IC50 [4]: 500 nM
Emax [5]: 31%
IC50 [5]: 21.8 to 22 nM
inhibition [5]: Dose-dependent effect
IC50 [6]: 178 nM
Activity [7]: Non-Toxic
inhibition [8]: Dose-dependent effect
IC50 [8]: 47 nM
inhibition [9]: 90%
IC50 [10]: 25 nM
IC50 [11]: 12 nM
inhibition [12]: Dose-dependent effect
IC50 [12]: 36 nM
IC50 [13]: 288 nM
IC50 [14]: 48 nM
Emax [15]: 32%
IC50 [15]: 45.8 to 46 nM
inhibition [15]: Dose-dependent effect
IC50 [16]: 26 nM
inhibition [17]: Dose-dependent effect
Emax [18]: 37.1%
IC50 [18]: 20 to 20.1 nM
IC50 [19]: 22 nM
IC50 [20]: 18 nM

COc1cc(C(=O)c2cn(-c3cccc(N)c3)cc2-c2ccccc2F)cc(OC)c1OC
inhibition [1]: Dose-dependent effect
IC50 [1]: 56 nM
inhibition [2]: Dose-dependent effect
IC50 [2]: 162 nM
IC50 [3]: 15 nM
IC50 [4]: 500 nM
Emax [5]: 38.4%
IC50 [5]: 54 to 54.4 nM
inhibition [5]: Dose-dependent effect
IC50 [6]: 106 nM
Activity [7]: Non-Toxic
inhibition [8]: Dose-dependent effect
IC50 [8]: 123 nM
inhibition [9]: 90%
IC50 [10]: 18 nM
IC50 [11]: 17 nM
inhibition [12]: Dose-dependent effect
IC50 [12]: 42 nM
IC50 [13]: 244 nM
IC50 [14]: 34 nM
Emax [15]: 22%
IC50 [15]: 61 to 61.4 nM
inhibition [15]: Dose-dependent effect
IC50 [16]: 22 nM
inhibition [17]: Dose-dependent effect
Emax [18]: 31%
IC50 [18]: 68.9 to 69 nM
IC50 [19]: 14 nM
IC50 [20]: 14 nM

COc1cc(C(=O)c2cn(-c3ccc(C)cc3)cc2-c2ccccc2F)cc(OC)c1OC
IC50 [4]: 780 nM
inhibition [9]: 80%
IC50 [11]: 44 nM

COc1cc(C(=O)c2cn(-c3cccc(C)c3)cc2-c2ccc(N)cc2)cc(OC)c1OC
IC50 [4]: 330 nM
inhibition [9]: 88%
IC50 [11]: 18 nM

COc1cc(C(=O)c2cn(-c3cc(OC)c(OC)c(OC)c3)cc2-c2ccccc2)cc(OC)c1OC
IC50 [4]: > 20000 nM
inhibition [9]: 6.5%
IC50 [11]: > 5000 nM

COc1cc(C(=O)c2cn(-c3ccccc3)cc2-c2cc(F)ccc2F)cc(OC)c1OC
IC50 [4]: 1300 nM
inhibition [9]: 24%
IC50 [11]: 230 nM

COc1cc(C(=O)c2cn(-c3ccc(C)cc3)cc2-c2cccc(N)c2)cc(OC)c1OC
IC50 [4]: 420 nM
inhibition [9]: 88%
IC50 [11]: 53 nM

COc1cc(C(=O)c2cn(-c3ccc(F)cc3)cc2-c2ccc([N+](=O)[O-])cc2)cc(OC)c1OC
IC50 [4]: > 20000 nM
inhibition [9]: 0%
IC50 [11]: 240 nM

COc1cc(C(=O)c2cn(-c3cccc([N+](=O)[O-])c3)cc2-c2ccccc2)cc(OC)c1OC
IC50 [4]: > 20000 nM
inhibition [9]: 12%
IC50 [11]: 550 nM

COc1cc(C(=O)c2cn(-c3ccccc3)cc2-c2ccc(Cl)cc2)cc(OC)c1OC
IC50 [4]: 1200 nM
inhibition [9]: 23%
IC50 [11]: 290 nM

COc1cc(C(=O)c2cn(-c3ccc(C)cc3)cc2-c2ccc(N)cc2)cc(OC)c1OC
IC50 [4]: 360 nM
inhibition [9]: 95%
IC50 [11]: 6 nM

COc1cc(C(=O)c2cn(-c3ccc(F)cc3)cc2-c2ccccc2F)cc(OC)c1OC
IC50 [4]: 660 nM
inhibition [9]: 68%
IC50 [11]: 39 nM

COc1cc(C(=O)c2cn(-c3cccc(C)c3)cc2-c2ccccc2[N+](=O)[O-])cc(OC)c1OC
IC50 [4]: 1200 nM
inhibition [9]: 41%
IC50 [11]: 220 nM

COc1cc(C(=O)c2cn(-c3ccc(Cl)cc3)cc2-c2ccccc2)cc(OC)c1OC
IC50 [4]: 1700 nM
inhibition [9]: 42%
IC50 [11]: 140 nM

COc1cc(C(=O)c2cn(-c3cccc(N)c3)cc2-c2ccccc2Cl)cc(OC)c1OC
IC50 [4]: 630 nM
inhibition [9]: 79%
IC50 [11]: 40 nM

COc1cccc(-c2cn(-c3ccccc3)cc2C(=O)c2cc(OC)c(OC)c(OC)c2)c1
IC50 [4]: 450 nM
inhibition [9]: 27%
IC50 [11]: 180 nM

COc1cc(C(=O)c2cn(-c3ccc(N)cc3)cc2-c2ccccc2)cc(OC)c1OC
IC50 [4]: 1600 nM
inhibition [9]: 67%
IC50 [11]: 35 nM

COc1cc(C(=O)c2cn(-c3ccc(N)cc3)cc2-c2ccc([N+](=O)[O-])cc2)cc(OC)c1OC
IC50 [4]: 1800 nM
inhibition [9]: 23%
IC50 [11]: 260 nM

COc1cc(C(=O)c2cn(-c3cccc(F)c3)cc2-c2ccccc2[N+](=O)[O-])cc(OC)c1OC
IC50 [4]: 1100 nM
inhibition [9]: 41%
IC50 [11]: 190 nM

COc1cc(C(=O)c2cn(-c3ccc(F)cc3)cc2-c2ccccc2[N+](=O)[O-])cc(OC)c1OC
IC50 [4]: 680 nM
inhibition [9]: 46%
IC50 [11]: 38 nM

COc1cc(C(=O)c2cn(-c3ccccc3)cc2-c2ccccc2C)cc(OC)c1OC
IC50 [4]: 790 nM
inhibition [9]: 18%
IC50 [11]: 190 nM

COc1cc(C(=O)c2cn(-c3ccc(N)cc3)cc2-c2ccccc2F)cc(OC)c1OC
IC50 [4]: 590 nM
inhibition [9]: 79%
IC50 [11]: 28 nM

COc1ccc(-n2cc(C(=O)c3cc(OC)c(OC)c(OC)c3)c(-c3ccccc3)c2)cc1
IC50 [4]: 960 nM
inhibition [9]: 27%
IC50 [11]: 120 nM

COc1ccc(-c2cn(-c3ccccc3)cc2C(=O)c2cc(OC)c(OC)c(OC)c2)cc1
IC50 [4]: 480 nM
inhibition [9]: 42%
IC50 [11]: 70 nM

COc1ccccc1-c1cn(-c2ccccc2)cc1C(=O)c1cc(OC)c(OC)c(OC)c1
IC50 [4]: 550 nM
inhibition [9]: 31%
IC50 [11]: 190 nM

COc1cc(C(=O)c2cn(-c3ccc([N+](=O)[O-])cc3)cc2-c2ccccc2)cc(OC)c1OC
IC50 [4]: 3300 nM
inhibition [9]: 18%
IC50 [11]: 4000 nM

COc1cc(C(=O)c2cn(-c3ccccc3)cc2-c2ccccc2Cl)cc(OC)c1OC
IC50 [4]: 630 nM
inhibition [9]: 50%
IC50 [11]: 76 nM

COc1cc(C(=O)c2cn(-c3ccc(Br)cc3)cc2-c2ccccc2)cc(OC)c1OC
IC50 [4]: 660 nM
inhibition [9]: 78%
IC50 [11]: 20 nM
